Only some compounds are listed: those with a hit (about 0.79% of all), similar ones and a draw of the others.
mIAP inh: mouse IAP inhibition; purified mouse IAP, CDP-Star luminescence, 30 min; inhibition, % at 10 µM; 330,000 compounds, 0.2% hits; AID 2806;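 active = inhibition of at least 40% at 10 µM in the primary screen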;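 note: plate controls were DMSO with enzyme for no effect and no enzyme wells for full effect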
hIAP act: human IAP activation; P09923; purified human IAP, CDP-Star luminescence, 30 min; active compounds read high; 1 = vehicle-only enzyme, 0 = enzyme-free background; activation factor at 10 µM; 330,000 compounds, 0.16% hits;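 active = activation factor of the enzyme at least 2-fold when tested at 20 µM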
Target sequence (P09923 whole entry, looked up): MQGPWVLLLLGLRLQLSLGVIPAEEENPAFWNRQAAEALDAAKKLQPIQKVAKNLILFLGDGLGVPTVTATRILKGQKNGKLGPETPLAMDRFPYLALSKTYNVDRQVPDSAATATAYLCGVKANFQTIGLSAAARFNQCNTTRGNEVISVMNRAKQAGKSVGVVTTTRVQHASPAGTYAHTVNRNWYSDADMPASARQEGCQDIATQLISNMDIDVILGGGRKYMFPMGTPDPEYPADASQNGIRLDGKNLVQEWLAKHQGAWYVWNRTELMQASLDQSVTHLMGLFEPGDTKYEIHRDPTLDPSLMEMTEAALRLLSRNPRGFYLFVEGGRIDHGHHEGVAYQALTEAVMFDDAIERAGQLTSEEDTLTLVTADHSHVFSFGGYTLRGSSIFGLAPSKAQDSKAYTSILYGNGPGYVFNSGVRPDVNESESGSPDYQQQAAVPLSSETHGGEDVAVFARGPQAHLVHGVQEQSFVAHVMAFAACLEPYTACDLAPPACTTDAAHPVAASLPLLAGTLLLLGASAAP
bIAP act: increases bovine intestinal alkaline phosphatase activity; purified bovine IAP, CDP-star luminescence, 30 min; active compounds read high; fold of DMSO-control signal, blank-subtracted; activation factor at 20 µM; 200,000 compounds, 0.17% hits;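 active = activation factor of 2 or more at 20 µM, a signal rise over negative controls twice the positive control's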
bIAP inhibitor: blocks bovine intestinal alkaline phosphatase activity | inhibition, % at 20 µM | purified bovine IAP, CDP-star luminescence, 30 min | 190,000 tested, under 10 active;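 active = over 50% inhibition of intestinal alkaline phosphatase at 20 µM in the single-dose screen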
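System: purified bovine intestinal alkaline phosphatase (IAP) enzyme; Input: IAP diluted 1/65,000,000 in the well; Measured by: CDP-star luminescence signal; Compound dosing: 20 µM single dose; Incubation: 30 min reaction at room temperature.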
mIAP activ: increases mouse intestinal alkaline phosphatase activity. muIAP, CDP-Star luminescence, 30 min; active compounds read high; 1 = vehicle-only enzyme signal, 0 = enzyme-free wells. activation factor at 10 µM. 330,000 compounds, 0.24% hits. AID 2805;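 active = activation factor of at least 2 at 20 µM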
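Assay system: mouse IAP enzyme / Compound: DMSO-dissolved test compounds / Timing: 30 min, room temperature / Measured by: luminescence from enzymatic CDP-Star hydrolysis / Control set: DMSO-only wells, enzyme-free buffer wells as negative control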
hIAP block: human IAP inhibition; P09923; purified IAP, CDP-Star luminescence, 30 min; inhibition, % at 10 µM; 330,000 compounds, 0.12% hits; AID 2544;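 active = inhibition reaching a set limit with compound at 10 µM in the primary screen, cut at about 35% in these data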;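 note: plate controls were DMSO wells with enzyme for no effect and no-enzyme buffer wells for full effect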
Active calls of the source: *; i = inactive; . = no result shown.

SMILES	mIAP inh	hIAP act	bIAP act	bIAP inhibitor	mIAP activ	hIAP block
OCCNc1ncnc2c1c(-c1ccccc1)c(-c1ccccc1)n2Cc1ccco1	-1	0.83	1.1	-13	1	17
O=C1c2c(O)cc(O)cc2O[C@@]12c1c(cc(O)c3c1O[C@H](c1ccc(O)cc1)[C@@H](O)C3)O[C@@H]2c1ccc(O)cc1	41*	0.93	1	1	0.59	7
O=C(c1ccccc1)N1CCN(C(=O)c2ccc3c(c2)OCCO3)CC1	-26	1.3	1	4	1.3	-28
CC(=O)c1cccc(NC(=O)NC2CCCc3ccccc32)c1 (stereo unspecified)	-38	0.96	1	0	1.4	4
Brc1ccc(CSc2nnc3ccccn23)cc1	6	1	1	5	0.94	-4
Cc1cccc(NS(=O)(=O)c2cnc[nH]2)c1	6	1.2	2*	-96	0.94	-23
O=C(Nc1ccc(Cl)c(Cl)c1)Nc1nc(-c2ccccc2)cs1	-111	1.1	1.1	-5	2.1*	-7
CN(CC(=O)Nc1ccc(F)cc1)C(=O)c1ccc(OCc2ccccc2)cc1	-1	1.1	.	.	1	-7
Cc1ccc(OC(F)F)c(NC(=O)Nc2cccc(C(F)(F)F)c2)c1	-106	1	0.7	28	2.1*	-2
COC(=O)c1ccccc1N1C(=O)C2C(C1=O)[C@H]1C=C[C@@H]2C1 (stereo partly specified)	50*	0.96	0.9	11	0.5	4
Nc1c(N(Cc2ccccc2)C(=O)COc2ccc(F)cc2Cl)c(=O)[nH]c(=O)n1Cc1ccccc1	6	1.1	.	.	0.94	-5
Cc1cc(C)cc(NC(=S)NC2CC3CCCC(C2)N3C2CC2)c1 (stereo unspecified)	-131	1.2	1.4	-44	2.3*	-25
COC(=O)c1ccc(NC(=S)NCCc2ccccc2C)cc1	-100	0.95	0.9	5	2*	5
C=C(C)[C@@H]1CC[C@]2(C(=O)O)CC[C@]3(C)C(CCC4[C@@]5(C)CC[C@H](O)C(C)(C)C5CC[C@]43C)C12 (stereo partly specified)	47*	1.3	.	.	0.53	-28
COC(=O)Cc1c(C)c2ccc(OCC(=O)N3CCC(C)CC3)c(C)c2oc1=O	-2	1.1	.	.	1	-11
FC(F)(F)Sc1ccc(NC(=S)NCc2ccccc2)cc1	-132	1	.	.	2.3*	0
CCOc1ccc(-c2c(C(=O)N/N=C/C3CCCCC3)nnn2-c2nonc2N)cc1	2	1.1	.	.	0.98	-15
Cc1ccc(NC(=S)NCc2ccc3[nH]c4c(c3c2)CCCC4)cc1	-141	0.89	0.9	6	2.4*	11
Cn1cnnc1SCC(=O)N1CCC(Cc2ccccc2)CC1	-20	1.1	2.4*	-140	1.2	-14
NC(=O)c1sc2nc(-c3cccnc3)ccc2c1N	1	0.86	.	.	0.99	14
CCOC(=O)c1c(C)n(-c2ccc(C)cc2)c2ccc(OCC(O)CNCCCO)cc12 (stereo unspecified)	0	1	2*	-99	1	-2
CC(C)c1nc2sc3c(c2c(=O)[nH]1)CC(C)(C)OC3	-8	0.94	.	.	1.1	6
O=C1/C(=C/c2ccc(N3CCOCC3)o2)SC(=Nc2ccccc2)N1CCc1c[nH]c2ccccc12	12	0.57	0.6	40	0.88	43*
Cc1c(N2C(=O)/C(=C\c3ccccc3O)SC2=S)c(=O)n(-c2ccccc2)n1C	14	0.87	.	.	0.86	13
Cc1ccccc1-c1cn(-c2ccccc2)c(=S)[nH]1	4	0.9	.	.	0.96	10
O=C1CCCCN1CC(=O)N1CCCC(Nc2ccc(F)cc2)C1 (stereo unspecified)	44*	1.4	.	.	0.56	-42
O=C1C2CCCN2C(=O)N1CCN1CCN(CCO)CC1 (stereo unspecified)	-5	0.98	2.7*	-173	1	2

High-throughput results deposited in PubChem by Sanford-Burnham Center for Chemical Genomics.
